Values after ≈ are worked out from the molar mass of the structure shown.

The test system of series [1] is Streptococcus pneumoniae. Nature of the series: Antibacterial activity against fluoroquinolone resistance Streptococcus pneumoniae SP3765. The series is classed as functional.
The subject of series [2] is Haemophilus influenzae. Put plainly: Antibacterial activity against Haemophilus influenzae HI3542. The series is classed as functional. The settings on record: HI-3542.
The target in series [3] is Voltage-gated inwardly rectifying potassium channel KCNH2 (Homo sapiens, UniProt Q12809). Put plainly: Displacement of [3H]dofetilide from human ERG by fliter binding assay. For orientation: Loss of bound radioactivity is the signal in a displacement assay; it reports binding, not function.
Sequence of Voltage-gated inwardly rectifying potassium channel KCNH2 (Q12809 whole entry): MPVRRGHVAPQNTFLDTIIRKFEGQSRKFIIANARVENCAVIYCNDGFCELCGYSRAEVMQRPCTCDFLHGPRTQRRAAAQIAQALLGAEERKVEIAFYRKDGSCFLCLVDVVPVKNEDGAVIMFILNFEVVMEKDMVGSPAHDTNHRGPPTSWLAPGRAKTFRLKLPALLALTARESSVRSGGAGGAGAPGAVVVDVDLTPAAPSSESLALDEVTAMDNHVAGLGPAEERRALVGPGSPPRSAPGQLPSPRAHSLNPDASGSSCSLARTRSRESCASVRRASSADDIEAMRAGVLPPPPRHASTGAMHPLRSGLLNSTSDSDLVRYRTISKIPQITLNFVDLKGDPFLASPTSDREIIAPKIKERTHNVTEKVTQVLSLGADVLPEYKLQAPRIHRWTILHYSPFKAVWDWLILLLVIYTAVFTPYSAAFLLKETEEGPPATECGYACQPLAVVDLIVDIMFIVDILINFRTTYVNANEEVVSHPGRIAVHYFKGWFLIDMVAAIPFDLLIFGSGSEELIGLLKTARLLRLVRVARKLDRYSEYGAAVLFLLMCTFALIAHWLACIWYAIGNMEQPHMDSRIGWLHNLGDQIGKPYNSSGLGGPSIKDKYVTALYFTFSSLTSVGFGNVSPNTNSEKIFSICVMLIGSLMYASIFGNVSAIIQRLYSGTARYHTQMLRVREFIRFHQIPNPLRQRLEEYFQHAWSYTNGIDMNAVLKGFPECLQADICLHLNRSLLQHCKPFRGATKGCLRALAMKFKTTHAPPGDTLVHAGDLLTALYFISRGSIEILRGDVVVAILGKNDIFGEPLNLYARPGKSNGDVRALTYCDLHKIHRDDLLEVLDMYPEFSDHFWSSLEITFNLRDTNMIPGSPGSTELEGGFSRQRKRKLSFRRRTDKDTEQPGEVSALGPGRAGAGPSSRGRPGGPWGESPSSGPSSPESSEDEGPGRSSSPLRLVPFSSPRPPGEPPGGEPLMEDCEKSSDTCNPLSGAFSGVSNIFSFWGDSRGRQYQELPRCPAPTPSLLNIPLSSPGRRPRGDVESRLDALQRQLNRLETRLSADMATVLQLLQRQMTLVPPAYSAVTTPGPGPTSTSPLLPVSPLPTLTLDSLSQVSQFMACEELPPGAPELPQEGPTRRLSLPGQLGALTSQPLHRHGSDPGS
The subject of series [4] is Moraxella catarrhalis. Put plainly: Antibacterial activity against Moraxella catarrhalis BC-3531. Type of series: functional.
For series [5], the system named is Staphylococcus aureus. Put plainly: Antibacterial activity against Staphylococcus aureus UC76. The series is classed as functional.
For series [6], the system named is Staphylococcus aureus. Nature of the series: Antibacterial activity against Staphylococcus aureus SA2552. Type of series: functional.
The test system of series [7] is Streptococcus pneumoniae. Nature of the series: Antibacterial activity against Streptococcus pneumoniae SV1. Type of series: functional.
For series [8], the target named is hERG (KCNH2) (Homo sapiens, UniProt Q12809). Nature of the series: Displacement of [3H]dofetilide from human ERG at 300 uM. The following applies: probe [3H]dofetilide. The procedure, abridged: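 Radioligand filter-binding assay measuring displacement of [3H]-dofetilide from the hERG channel, run as in a patent protocol.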
Sequence of hERG (KCNH2) (Q12809 whole entry): as above
The test system of series [9] is Rattus norvegicus. Nature of the series: AUC in rat at 1 mg/kg, iv. Type of series: ADME, organism-based, Plasma. Also on record: dose 1 mg/kg, route intravenous. The following applies: in vivo.
A short description of series [10]: Clearance in rat at 1 mg/kg, iv. Further details: dose 1 mg/kg, route intravenous. Type of series: ADME, organism-based. The settings on record: in vivo.
A short description of series [11]: Volume of distribution in rat at 1 mg/kg, iv. The series is classed as ADME, organism-based. Also on record: dose 1 mg/kg, route intravenous. The following applies: in vivo, read-out: Vdss.
Series [12] in a line: Half life in rat at 1 mg/kg, iv. Also on record: dose 1 mg/kg, route intravenous. Type of series: ADME, organism-based. The settings on record: in vivo.
A short description of series [13]: Cmax in rat at 5 mg/kg, po. The series is classed as ADME, organism-based. Also on record: dose 5 mg/kg, route oral. The following applies: in vivo.
Series [14] is described as follows: Bioavailability in rat at 5 mg/kg, po. Type of series: ADME, organism-based. The following applies: in vivo.

Consider `COc1c(N2CC[C@@H](CN)C2)c(F)cc2c(=O)c(C(=O)O)cn(C3CC3)c12`, for which the MIC in series [1] came to 1 µg/mL (≈ 2.66 µM); in series [2], 0.015 µg/mL (≈ 0.04 µM); in series [4], 0.125 µg/mL (≈ 0.333 µM); in [5] it was 0.015 µg/mL (≈ 0.04 µM); in series [6], 0.06 µg/mL (≈ 0.16 µM); in [7] it was 0.06 µg/mL (≈ 0.16 µM). This compound also gave a Ki in series [3] of 24 µM.
Turning to `CC1COc2c(N3CC[C@@H]([C@H](C)NCCC#N)C3)c(F)cc3c(=O)c(C(=O)O)cn1c23` (some centres not stated), the MIC in series [1] was determined as 0.25 µg/mL (≈ 0.583 µM); in [2], 0.06 µg/mL (≈ 0.14 µM); in series [4], 0.125 µg/mL (≈ 0.292 µM); in [5], 0.015 µg/mL (≈ 0.035 µM); in [6], 0.03 µg/mL (≈ 0.07 µM); in [7], 0.06 µg/mL (≈ 0.14 µM). Also, the Ki in [3] was more than 150 µM. This compound came in with an inhibition at 300 µM in [8] of 10%.
Consider `COc1c(N2CC[C@@H]([C@H](C)N)C2)ccc2c(=O)c(C(=O)O)cn(C3CC3)c12`, for which the MIC in [1] came out at 0.125 µg/mL (≈ 0.337 µM); in series [2], 0.125 µg/mL (≈ 0.337 µM); in series [4], 0.06 µg/mL (≈ 0.162 µM); in series [5], 0.008 µg/mL (≈ 0.0215 µM); in series [6] it was 0.03 µg/mL (≈ 0.0808 µM); in [7] it was 0.015 µg/mL (≈ 0.0404 µM).
`CN[C@@H](C)[C@@H]1CCN(c2c(F)cc3c(=O)c(C(=O)O)cn(C4CC4)c3c2OC)C1` [PREMAFLOXACIN]: the MIC in series [1] was determined as 0.125 µg/mL (≈ 0.31 µM); in series [2], 0.015 µg/mL (≈ 0.0372 µM); in series [4], 0.06 µg/mL (≈ 0.149 µM); in [5] it was 0.015 µg/mL (≈ 0.0372 µM); in series [6] it was 0.06 µg/mL (≈ 0.149 µM); in series [7], 0.008 µg/mL (≈ 0.0198 µM). The same compound yielded a Ki in [3] of more than 150 µM. The same compound returned an inhibition at 300 µM in series [8] of 40%.
On to `COc1c(N2CC[C@@H](CNCCC#N)C2)ccc2c(=O)c(C(=O)O)cn(C3CC3)c12`, for which the MIC came to 2 µg/mL (≈ 4.87 µM) in series [1]; 0.25 µg/mL (≈ 0.609 µM) in [2]; 1 µg/mL (≈ 2.44 µM) in series [4]; 0.03 µg/mL (≈ 0.0731 µM) in [5]; 0.25 µg/mL (≈ 0.609 µM) in [6]; 0.125 µg/mL (≈ 0.305 µM) in series [7].
Take `COc1c(N2CC[C@@H](CN)C2)ccc2c(=O)c(C(=O)O)cn(C3CC3)c12`: the MIC in [1] worked out at 4 µg/mL (≈ 11.2 µM); in series [2], 0.06 µg/mL (≈ 0.168 µM); in [4], 0.5 µg/mL (≈ 1.4 µM); in series [5] it was 0.03 µg/mL (≈ 0.0839 µM); in series [6] it was 0.25 µg/mL (≈ 0.699 µM); in series [7] it was 0.125 µg/mL (≈ 0.35 µM). In [3], the Ki is 64 µM.
On to `CCC1(CN)CN(c2c(F)cc3c(=O)c(C(=O)O)cn(C4CC4)c3c2C)C1`, for which the MIC was determined as 1 µg/mL (≈ 2.68 µM) in [1]; 0.015 µg/mL (≈ 0.0402 µM) in [2]; 0.125 µg/mL (≈ 0.335 µM) in [4]; 0.015 µg/mL (≈ 0.0402 µM) in series [5]; 0.03 µg/mL (≈ 0.0803 µM) in [6]; 0.06 µg/mL (≈ 0.161 µM) in [7]. The compound also yielded a Ki in series [3] of 45 µM.
As for `COc1c(N2CC[C@@H]([C@H](C)NCCC#N)C2)c(F)cc2c(=O)c(C(=O)O)cn(C3CC3)c12`, the MIC in series [1] is 0.125 µg/mL (≈ 0.282 µM); in series [2], 0.06 µg/mL (≈ 0.136 µM); in [4], 0.06 µg/mL (≈ 0.136 µM); in series [5], 0.004 µg/mL (≈ 0.00904 µM); in series [6] it was 0.008 µg/mL (≈ 0.0181 µM); in series [7], 0.015 µg/mL (≈ 0.0339 µM). The same compound had a Ki in series [3] of more than 150 µM. The compound further yielded an AUC in [9] of 3.5 ug/hr.ml. The compound further gave a clearance in series [10] of 24 mL/min/kg. The Vd in series [11] is 2.5 L/kg. Also, in [12], the half-life was 2.7 h. In [13], this compound gave a Cmax of 1200 ng/mL. The bioavailability in series [14] turned out to be 70%. In addition, the inhibition at 300 µM in series [8] came to 2%.
Consider `CN[C@@H](CC#N)[C@@H]1CCN(c2c(F)cc3c(=O)c(C(=O)O)cn(C4CC4)c3c2OC)C1`, for which the MIC turned out to be 0.5 µg/mL (≈ 1.17 µM) in series [1]; 0.03 µg/mL (≈ 0.07 µM) in series [2]; 0.06 µg/mL (≈ 0.14 µM) in series [4]; 0.008 µg/mL (≈ 0.0187 µM) in [5]; 0.06 µg/mL (≈ 0.14 µM) in series [6]; 0.06 µg/mL (≈ 0.14 µM) in series [7]. In series [3], this compound came in with a Ki of more than 150 µM. Moreover, the AUC in [9] stood at 4.4 ug/hr.ml. For the same compound, the clearance in series [10] was found to be 19 mL/min/kg. Besides, the Vd in [11] came out at 1.8 L/kg. The compound further had a half-life in [12] of 2.4 h. This compound also came in with a Cmax in [13] of 1400 ng/mL. In series [14], the bioavailability came out at 53%. The compound further had an inhibition at 300 µM in [8] of 9%.
`Cc1c(N2CC(C)(CNCCC#N)C2)c(F)cc2c(=O)c(C(=O)O)cn(C3CC3)c12`: the MIC in series [1] was 2 µg/mL (≈ 4.85 µM); in series [2] it was 0.06 µg/mL (≈ 0.145 µM); in series [4], 0.125 µg/mL (≈ 0.303 µM); in [5] it was 0.03 µg/mL (≈ 0.0727 µM); in series [6], 0.03 µg/mL (≈ 0.0727 µM); in [7], 0.125 µg/mL (≈ 0.303 µM). In [3], this compound returned a Ki of more than 150 µM. In addition, in series [8], at 300 µM the inhibition was 18%.
`COc1c(N2CC[C@@H](CNCCC#N)C2)c(F)cc2c(=O)c(C(=O)O)cn(C3CC3)c12`: the MIC in series [1] was found to be 2 µg/mL (≈ 4.67 µM); in series [2] it was 0.125 µg/mL (≈ 0.292 µM); in series [4], 0.5 µg/mL (≈ 1.17 µM); in series [5], 0.03 µg/mL (≈ 0.07 µM); in series [6], 0.06 µg/mL (≈ 0.14 µM); in series [7] it was 0.125 µg/mL (≈ 0.292 µM). The compound also came in with a Ki in [3] of 106 µM.

What is called Ki is a dissociation constant, usually derived from enzyme kinetics or from competition with a known ligand. A high value points to lower affinity. By inhibition is commonly meant the share of the control response that was lost under treatment. A lower inhibition goes with little suppression. In general, clearance refers to a measure of how efficiently the substance is removed, as volume per time. Lower therefore signals a low capacity for elimination. What is called half-life is how long it takes for the measured level to halve. Read a high half-life as slow loss. One may read the Cmax as the maximum level reached in the sampled fluid or tissue. As a reminder, the bioavailability is dose-corrected exposure relative to a reference, in per cent. Higher therefore signals good availability.

For the origin of these results see ChEMBL document CHEMBL1144619, “The synthesis and biological evaluation of novel series of nitrile-containing fluoroquinolones as antibacterial agents” (Bioorg Med Chem Lett, 2007).
